Consider 10 compounds from ChEMBL document CHEMBL2021854, “2-Aminopyrimidine based 4-aminoquinoline anti-plasmodial agents. Synthesis, biological activity, structure-activity relationship and mode of action studies” (Eur J Med Chem, 2012).

Each structure is given as a SMILES string.

The term EC50 denotes the concentration that produces a half-maximal response.

The experiment deals with Vaccinia virus. Description: Antiviral activity against Vaccinia virus infected in HEL cells assessed as inhibition of virus-induced cytopathogenicity after 4 days. Format: functional, organism-based. Conditions: Orthopoxvirus vaccinia, 96 h. Summed up: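 Confluent HEL or HeLa monolayers infected with 100 CCID50 of virus in the presence of varying compound concentrations.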

With `CCOC(=O)c1c(C)nc(NCCNc2ccnc3cc(Cl)ccc23)nc1-c1ccccc1`, the EC50 was above 4 µM.
Under `CCOC(=O)c1c(C)nc(NCCCNc2ccnc3cc(Cl)ccc23)nc1-c1ccccc1` stands above 100 µM.
Under `CCOC(=O)c1c(C)nc(NCCCCNc2ccnc3cc(Cl)ccc23)nc1-c1ccccc1` stands above 100 µM.
In the case of `CCOC(=O)c1c(C)nc(NCCCNc2ccnc3cc(Cl)ccc23)nc1C` it was above 100 µM; in that of `CCOC(=O)c1c(C)nc(NCCCCNc2ccnc3cc(Cl)ccc23)nc1C`, above 100 µM; in that of `Cc1nc(NCCCNc2ccnc3cc(Cl)ccc23)nc(-c2cccc([N+](=O)[O-])c2)c1C(=O)OC(C)C`, above 4 µM.
As for `Cc1nc(NCCNc2ccnc3cc(Cl)ccc23)nc(-c2ccccc2[N+](=O)[O-])c1C(=O)OC(C)C`, the EC50 was above 20 µM.
Consider `Cc1nc(NCCCCNc2ccnc3cc(Cl)ccc23)nc(-c2ccccc2[N+](=O)[O-])c1C(=O)OC(C)C`, for which the EC50 was above 4 µM.
Under `Nc1nc2c(ncn2COCCO)c(=O)[nH]1` [ACYCLOVIR] stands above 250 µM; under `Nc1nc(O)c2ncn(COC(CO)CO)c2n1` [GANCICLOVIR], above 100 µM.
